What was measured:
[1] = target: T1, TLR2 (Homo sapiens, UniProt O60603); experiment: NF-κB induction; assay type: cell-based
In short: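 HEK293 cells stably transfected with TLR2, MD2, CD14 and a secreted alkaline phosphatase (sAP) reporter under NF-κB/AP-1 promoters. Cells were kept in selection medium with zeocin and normocin. They were grown in 384-well plates to confluency, then given graded concentrations of stimuli. Supernatant sAP, taken as proportional to NF-κB induction, was read at 620 nm with an alkaline phosphatase-specific chromogen in detection medium.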
Target sequence in this assay (O60603 21-784): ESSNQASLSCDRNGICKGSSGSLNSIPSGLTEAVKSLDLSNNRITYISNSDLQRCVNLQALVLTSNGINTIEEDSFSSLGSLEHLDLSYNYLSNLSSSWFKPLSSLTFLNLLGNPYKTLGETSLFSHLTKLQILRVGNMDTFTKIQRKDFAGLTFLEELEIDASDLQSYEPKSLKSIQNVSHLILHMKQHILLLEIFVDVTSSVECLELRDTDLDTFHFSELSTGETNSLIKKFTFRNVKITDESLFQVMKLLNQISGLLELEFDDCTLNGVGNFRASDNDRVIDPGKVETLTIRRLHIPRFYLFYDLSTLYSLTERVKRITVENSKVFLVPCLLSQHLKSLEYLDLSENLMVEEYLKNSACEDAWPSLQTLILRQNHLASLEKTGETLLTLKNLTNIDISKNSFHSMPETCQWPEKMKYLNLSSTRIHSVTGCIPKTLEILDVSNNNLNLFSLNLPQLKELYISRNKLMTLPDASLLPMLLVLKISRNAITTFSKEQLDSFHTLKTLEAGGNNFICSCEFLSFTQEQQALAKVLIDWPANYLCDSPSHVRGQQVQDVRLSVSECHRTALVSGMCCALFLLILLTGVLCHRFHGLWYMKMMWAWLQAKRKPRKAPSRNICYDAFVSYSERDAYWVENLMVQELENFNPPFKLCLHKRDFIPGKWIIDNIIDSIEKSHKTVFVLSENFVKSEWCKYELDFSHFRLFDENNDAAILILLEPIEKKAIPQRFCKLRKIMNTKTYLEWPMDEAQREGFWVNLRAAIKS
Target sequence in this assay (Q9Y2C9 32-796 partner): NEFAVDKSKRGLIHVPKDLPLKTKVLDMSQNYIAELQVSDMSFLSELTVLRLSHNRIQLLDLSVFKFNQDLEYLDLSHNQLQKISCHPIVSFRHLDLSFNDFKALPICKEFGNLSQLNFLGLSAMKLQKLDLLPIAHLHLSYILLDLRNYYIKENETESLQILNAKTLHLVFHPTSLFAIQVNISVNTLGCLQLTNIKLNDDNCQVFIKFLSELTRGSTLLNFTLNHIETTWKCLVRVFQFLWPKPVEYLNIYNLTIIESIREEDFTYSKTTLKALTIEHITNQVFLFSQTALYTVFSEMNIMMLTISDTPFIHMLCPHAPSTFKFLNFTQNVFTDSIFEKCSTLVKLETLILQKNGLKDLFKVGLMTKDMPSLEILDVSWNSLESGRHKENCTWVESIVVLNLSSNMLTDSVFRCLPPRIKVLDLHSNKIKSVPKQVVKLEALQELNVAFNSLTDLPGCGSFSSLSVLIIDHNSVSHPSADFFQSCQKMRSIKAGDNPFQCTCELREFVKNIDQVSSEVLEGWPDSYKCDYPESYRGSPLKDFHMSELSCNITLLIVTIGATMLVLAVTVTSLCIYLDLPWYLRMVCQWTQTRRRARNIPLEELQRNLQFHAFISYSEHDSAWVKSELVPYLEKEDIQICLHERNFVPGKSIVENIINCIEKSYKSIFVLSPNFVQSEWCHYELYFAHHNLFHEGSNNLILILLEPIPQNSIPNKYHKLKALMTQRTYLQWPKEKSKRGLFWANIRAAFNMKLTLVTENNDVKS

[2] = target: T1, TLR2; experiment: Test of compounds as TLR2 receptor antagonists; assay type: cell-based
Target sequence in this assay (O60603 21-784): as the sequence (O60603 21-784) above

[3] = system: rabbits; experiment: Fever response / acute toxicity in rabbits; assay type: in vivo, rabbit; conditions: dose of 100 ng/kg, manuscript in preparation
[4] = system: murine cells; conditions: cited from earlier work
[5] = system: patients with inoperable carcinoma of the pancreas; conditions: single intraoperative 20–30 μg intratumoral injection; cited from earlier work

Compound	TLR2 agonistic activity (in words) ([1]; human TLR2 reporter gene assay)	Activity as TLR2 receptor antagonist [2]	also measured
CCCCCCCCCCCCCCCC(=O)OC[C@@H](CSCCNC(=O)[C@H](N)CO)OC(=O)CCCCCCCCCCCCCCC [Compound 8b, (S)-3-(2-((R)-2-amino-3-hydroxypropanamido)ethylthio)propane-1,2-diyl dipalmitate]	only 8a was active		
CCCCCCCCCCCCCCCC(=O)N[C@H](COC(=O)CCCCCCCCCCCCCCC)CSC[C@H](N)C(=O)N[C@@H](CO)C(=O)OC.O=C(O)C(F)(F)F [Compound 37, (R)-3-((R)-2-amino-3-((S)-3-hydroxy-1-methoxy-1-oxopropan-2-ylamino)-3-oxopropylthio)-2-palmitamidopropyl palmitate]	partially active	inactive	TLR2 agonistic activity relative to reference lipopeptide PAM2CSK4 ([1]; compared with PAM2CSK4): weaker by about three orders of magnitude
lipopolysaccharide [LPS]			Fever response [3]: robust fever response; Secretion of chemokines [4]: potently induced the secretion of a similar pattern of chemokines
CCCCCCCCCCCCCCCC(=O)OC[C@H](CSCCN)OC(=O)CCCCCCCCCCCCCCC [Compound 6a, (R)-3-(2-aminoethylthio)propane-1,2-diyl dipalmitate]	weakly active	inactive	IC50 [1]: 1000 nM
CCCCCCCCCCCCCCCC(=O)OC[C@H](COCC(N)C(=O)N[C@H](CO)C(=O)OC)OC(=O)CCCCCCCCCCCCCCC (stereo partly drawn) [Compound 21b, (S)-3-(2-amino-3-((R)-3-hydroxy-1-methoxy-1-oxopropan-2-ylamino)-3-oxopropoxy)propane-1,2-diyl dipalmitate]		inactive	TLR2 agonistic activity (in words) ([1]; at the highest concentration tested): inactive
CCCCCCCCCCCCCCCC(=O)OC[C@H](COCC(N)C(=O)N[C@@H](CO)C(=O)OC)OC(=O)CCCCCCCCCCCCCCC (stereo partly drawn) [Compound 21a, (S)-3-(2-amino-3-((S)-3-hydroxy-1-methoxy-1-oxopropan-2-ylamino)-3-oxopropoxy)propane-1,2-diyl dipalmitate]		inactive	
CCCCCCCCCCCCCCCC(=O)NC[C@H](CSC[C@H](N)C(=O)N[C@@H](CO)C(=O)OC)NC(=O)CCCCCCCCCCCCCCC [Compound 45, (S)-methyl 2-((R)-2-amino-3-((R)-2,3-dipalmitamidopropylthio)-propanamido)-3-hydroxypropanoate]	completely inactive	inactive	
MALP-2			Efficacy (survival) [5]: efficacious in prolonging survival; Tolerability [5]: well-tolerated
CCCCCCCCCCCCCCCCOC[C@H](CSC[C@H](N)C(=O)N[C@@H](CO)C(=O)OC)OCCCCCCCCCCCCCCCC [Compound 28, (S)-methyl 2-((R)-2-amino-3-((R)-2,3-bis(hexadecyloxy)propylthio)propanamido)-3-hydroxypropanoate]	entirely inactive	inactive	
CCCCCCCCCCCCCCCC(=O)OC[C@@H](CSCCN)OC(=O)CCCCCCCCCCCCCCC [Compound 6b, (S)-3-(2-aminoethylthio)propane-1,2-diyl dipalmitate]	completely inactive	inactive	
CCCCCCCCCCCCCCCC(=O)OC[C@H](CSC[C@H](N)C(=O)OC)OC(=O)CCCCCCCCCCCCCCC [Compound 11, (R)-3-((R)-2-amino-3-methoxy-3-oxopropylthio)propane-1,2-diyl dipalmitate]	weakly TLR2-agonistic		
